Only some compounds are listed: those with a hit (about 2.6% of all), similar ones and a draw of the others.
Casp6 inh: blocks human caspase-6 cleavage activity; purified caspase-6, Z-VEID-R110 cleavage fluorescence; P55212; hit rate 0.53% among 350,000; inhibition, % at 12.5 µM;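 active = mean inhibition across replicates at least about 35%, with every replicate also reaching that limit, limit read from the data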
FGF22 binding: shifts melting point of recombinant human FGF22. Q9HCT0. recombinant FGF22 thermal shift, SYPRO orange fluorescence; percent of sucrose octasulfate shift, DMSO zero. activity (Tm shift, normalised), % at 9.99 µM. hit rate 1.5% among 340,000;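 active = mean Tm shift, scaled 0 neutral to 100 positive control, at about 1.3% or above, every replicate too, limit read from the data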
UCH37 DUB inh: blocks the human deubiquitinase UCH37; purified proteasome/UCH37, Ub-AMC cleavage fluorescence; hit rate 0.33% among 330,000; Q9Y5K5; inhibition, % (no concentration beside the values);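 active = mean inhibition over replicate wells above about 20%, limit read from the data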
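Reagent: Ub-AMC substrate; assay system: Proteasome-associated human UCH37 deubiquitinase; controls: no-proteasome and no-compound wells; read-out: % inhibition of Ub-AMC cleavage fluorescence; timing: 30 min preincubation with enzyme, 25 min cleavage at room temperature; signal: AMC fluorescence from Ub-AMC cleavage, excitation 355 nm, emission 460 nm; buffer or medium: Tris-HCl pH 7.4 plus ovalbumin, ATP-MgCl2, DTT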
NSD2 HMT inh: inhibitors of human histone methyltransferase NSD2; O96028; NSD2 peptide methylation, AlphaScreen, 120 min; inhibition, % at 12.5 µM; hit rate 0.54% among 310,000; in the data active = inhibition above about 50%
SIRT5 inh: blocks human SIRT5 desuccinylation of peptide; AID 652115; hit rate 1.1% among 330,000; inhibition, % at 15 µM; Purified SirT5, succinyl-peptide AMC, trypsin-coupled fluorescence; in the data active = inhibition above about 15%
Large screens that a line does not name were inactive.

CCOC(=O)c1c(C)[nH]c(C)c1C(=O)COC(=O)c1cccc(C)c1O	none (no result: Casp6 inh, FGF22 binding, SIRT5 inh)
COC(=O)c1ccc(NC(=O)C2CCN(S(C)(=O)=O)CC2)cc1	none (no result: Casp6 inh, FGF22 binding, NSD2 HMT inh, SIRT5 inh)
CN1CCN(C(=O)C[C@@H]2CC[C@H](NC(=O)Cc3ccccn3)[C@H](CO)O2)CC1	none (no result: UCH37 DUB inh, NSD2 HMT inh)
CCCNC(=O)C[C@H]1CC[C@@H]2[C@H](COC[C@@H](O)CN2CC2CCCCC2)O1	none (no result: UCH37 DUB inh, NSD2 HMT inh)
CCCCn1c(N)c(N(Cc2ccccc2OC)C(=O)c2cc(=O)[nH]c3ccccc23)c(=O)[nH]c1=O	none
O=C(c1cc2cc(Br)ccc2s1)N1CCOCC1	FGF22 binding 43
CCCNC(=O)N1[C@@H]2CN(C(=O)C3CCC3)c3ccccc3[C@@H]2[C@@H]1CO	none (no result: UCH37 DUB inh, NSD2 HMT inh)
Cc1cccc(C)c1NC(=O)CNC(=O)Cc1c[nH]c2ccccc12	none (no result: FGF22 binding)
O=C(N[C@H]1CC[C@@H](CCNC(=O)c2ccccc2F)O[C@H]1CO)c1ccc2c(c1)OCO2	none (no result: UCH37 DUB inh, NSD2 HMT inh)
S=c1[nH]c(-c2ccccc2)cn1N=Cc1ccncc1	none (no result: Casp6 inh, FGF22 binding, NSD2 HMT inh, SIRT5 inh)
CCCNC(=O)N(C)C[C@H]1Oc2cc(-c3ccccc3)ccc2S(=O)(=O)N([C@@H](C)CO)C[C@H]1C	none (no result: UCH37 DUB inh, NSD2 HMT inh)
COc1ccccc1NC(=O)Nc1ccc2c(c1)C(=O)N(C)C[C@H](OC)[C@H](C)CN[C@@H](C)CO2	SIRT5 inh 22 (no result: UCH37 DUB inh, NSD2 HMT inh)
C[C@@H]1CN([C@@H](C)CO)C(=O)c2cccc(NC(=O)C3CCCCC3)c2O[C@@H]1CN(C)CC1CC1	none (no result: UCH37 DUB inh, NSD2 HMT inh)
CO[C@H]1CN(C)C(=O)c2ccc(NC(=O)c3ccccc3F)cc2OC[C@H](C)NC[C@H]1C	none (no result: UCH37 DUB inh, NSD2 HMT inh)
CC(=O)O[C@]1(C(C)=O)CCC2C3CCC4=CC(=NOCC(=O)O)CC[C@]4(C)C3CC[C@@]21C (stereo partly drawn)	none (no result: Casp6 inh, FGF22 binding, NSD2 HMT inh, SIRT5 inh)
Cc1ccc(S(=O)(=O)Nc2ccc3c(c2)C(=O)N([C@@H](C)CO)C[C@@H](C)[C@H](CN(C)S(=O)(=O)c2ccc(F)cc2)OCCCC[C@@H](C)O3)cc1	SIRT5 inh 18 (no result: UCH37 DUB inh, NSD2 HMT inh)
COCCn1nnnc1C(c1cc2cc(OC)ccc2[nH]c1=O)N1CCC(Cc2ccccc2)CC1 (stereo not drawn)	SIRT5 inh 17.4
CCc1nc(CN2CCCC(C(=O)c3ccc4c5c(cccc35)CC4)C2)c(C)[nH]1 (stereo not drawn)	FGF22 binding 44
Cc1ccc(NS(=O)(=O)c2cccc(C(=O)NCC(c3cccs3)N(C)C)c2)cc1 (stereo not drawn)	FGF22 binding 43 (no result: NSD2 HMT inh)
O=C(Nc1ccccc1)c1cc(S(=O)(=O)N2CCCCC2)ccc1N1CCOCC1	none
CCOC(=O)C1(CC2CC2)CCN(Cc2cn(C)c3ccccc23)CC1	FGF22 binding 44
Cc1ncoc1C(=O)Nc1cccc(Cl)c1	none
O=C(O)c1ccccc1NS(=O)(=O)c1ccc(N/N=C/c2ccc(O)c(O)c2)c([N+](=O)[O-])c1	Casp6 inh 63.8, NSD2 HMT inh 115.8, SIRT5 inh 20.7 (no result: UCH37 DUB inh)
O=C(O)CC1NC(=S)N(Cc2ccccc2)C1=O (stereo not drawn)	none (no result: UCH37 DUB inh)
COc1ccc(CN(C)CC(=O)Nc2sc3c(c2C#N)CCC3)c(OC)c1	SIRT5 inh 15
CO[C@H]1CN(C)C(=O)c2cc(NC(=O)NC(C)C)ccc2OC[C@@H](C)N(C)C[C@@H]1C	none (no result: UCH37 DUB inh, NSD2 HMT inh)
COCC(=O)Nc1ccc2c(c1)OC[C@@H](C)N(Cc1ccncc1)C[C@H](C)[C@H](OC)CN(C)C2=O	none (no result: UCH37 DUB inh, NSD2 HMT inh)
CCCN1C[C@@H](C)[C@@H](OC)CN(C)C(=O)c2cc(NC(=O)c3ccccc3F)ccc2OC[C@H]1C	none (no result: UCH37 DUB inh, NSD2 HMT inh)
COc1cc(/C=N/NC(=O)c2ccncc2)ccc1OC(=O)c1ccccc1Cl	FGF22 binding 43 (no result: UCH37 DUB inh)
C[C@H]1CN([C@@H](C)CO)C(=O)c2cc(NC(=O)C3CCCCC3)ccc2O[C@@H]1CN(C)CC1CC1	SIRT5 inh 22 (no result: Casp6 inh, UCH37 DUB inh, NSD2 HMT inh)
CC1CCCC(C)N1/N=C/c1ccc(O)c(O)c1 (stereo not drawn)	NSD2 HMT inh 60 (no result: UCH37 DUB inh)
Cc1ccc(NC(=O)c2noc3c2CCC3)cc1C	Casp6 inh 54
CCCC(=O)Nc1ccc2c(c1)OC[C@@H](C)N(C(=O)CN(C)C)C[C@@H](C)[C@H](OC)CN(C)C2=O	none (no result: Casp6 inh, UCH37 DUB inh, NSD2 HMT inh)
C/C(=N/NC(=O)c1ccc(C)s1)c1cccc(NC(=O)c2ccoc2C)c1	SIRT5 inh 17 (no result: UCH37 DUB inh)
O=C(Cc1c[nH]c2ccccc12)NCc1ccco1	FGF22 binding 43
CCC(c1nnnn1C(C)(C)C)N1CCN(Cc2ccccc2OC)CC1 (stereo not drawn)	SIRT5 inh 17
C[C@@H]1CN([C@H](C)CO)C(=O)c2c(c3ccccc3n2C)-c2ccccc2CO[C@@H]1CN(C)Cc1cccc2c1OCCCO2	SIRT5 inh 19.6 (no result: UCH37 DUB inh, NSD2 HMT inh)

Bioassay records as filed in PubChem.
